The record followed here is ChEMBL document CHEMBL2176946, “An anthraquinone scaffold for putative, two-face Bim BH3 α-helix mimic” (J Med Chem, 2012).

Test [1] deals with T1, Induced myeloid leukemia cell differentiation protein Mcl-1 (Homo sapiens, UniProt Q07820). Kind of test: Binding affinity to Mcl-1 after 30 mins by florescence polarization assay. Put shortly:
(§1)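 Fluorescence polarization binding assay against Mcl-1 and Bcl-2 proteins.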

Test [2] addresses Apoptosis regulator Bcl-2 (Homo sapiens, UniProt P10415). As to the kind of experiment: Binding affinity to Bcl-2 after 30 mins by florescence polarization assay. The method in brief: as §1
The next test concerns HEK293. Kind of test: Cytotoxicity against human HEK293 cells by MTT assay. The class given is cell-based.
The subject of test [3] is MCF7. As to the kind of experiment: Cytotoxicity against human MCF7 cells by MTT assay. Type of test: functional, cell-based. (Tetrazolium dyes change colour on reduction, which living cells bring about.)
The next test concerns HeLa. Kind of test: Cytotoxicity against human HeLa cells by MTT assay. The class given is functional, cell-based.
The subject of test [4] is MCF7. Kind of test: Cytotoxicity against human MCF7 cells transfected with Bax/Bak shRNA assessed as cell viability after 48 hrs by MTT assay. The class given is functional, cell-based. The method in brief: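 MCF-7 cells transfected with nonspecific shRNA or Bax/Bak shRNA, treated 48 h with graded doses of compound. Viability read by MTT assay.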
In a further test the test system is Nucleic Acid. As to the kind of experiment: Induction of DNA damage in Escherichia coli pBR322 at 100 uM after 2 hrs by agarose gel electrophoresis. Type of test: functional.
Test [5] has as its target T1, Induced myeloid leukemia cell differentiation protein Mcl-1. As to the kind of experiment: Binding affinity to Mcl-1 in ABT737-resistant human Nalm-6 cells assessed as disruption of Mcl-1/Bak at 5 uM after 12 to 24 hrs by coimmunoprecipitation assay. Type of test: cell-based. Put shortly: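 Nalm-6 cells (ABT737-resistant) incubated with 5 μM compound for 12 or 24 h. Total cell lysates immunoprecipitated with anti-Bcl-2 or anti-Mcl-1 antibody. Precipitates and lysates resolved by SDS-PAGE and Western blotted with anti-Bcl-2, anti-Bax, anti-Mcl-1 and anti-Bak antibodies.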

A short description of test [6]: Cytotoxicity against human NCI-H1688 cells by MTT assay. The class given is functional, cell-based.
The subject of test [7] is MCF7. As to the kind of experiment: Induction of apoptosis in human MCF7 cells at 10 uM after 12 to 24 hrs by Annexin V-FITC/PI staining based flow cytometry. The class given is functional, cell-based. (In general: In flow cytometry, cells or beads pass a laser one at a time.)
For test [8], the system named is MCF7. Kind of test: Induction of necrosis in human MCF7 cells at 10 uM after 12 to 24 hrs by Annexin V-FITC/PI staining based flow cytometry. Type of test: functional, cell-based.
The next test deals with K562. Kind of test: Cytotoxicity against human K562 cells by MTT assay. Type of test: functional, cell-based.
A further test has as its system U-937. As to the kind of experiment: Cytotoxicity against human U937 cells by MTT assay. The class given is functional, cell-based.
In another test the test system is SMMC-7721. As to the kind of experiment: Cytotoxicity against human SMMC7721 cells by MTT assay. Type of test: functional, cell-based.

The source made the active and inactive calls. The rule behind the calls is not given here.

T1 sequence (Q07820 whole entry): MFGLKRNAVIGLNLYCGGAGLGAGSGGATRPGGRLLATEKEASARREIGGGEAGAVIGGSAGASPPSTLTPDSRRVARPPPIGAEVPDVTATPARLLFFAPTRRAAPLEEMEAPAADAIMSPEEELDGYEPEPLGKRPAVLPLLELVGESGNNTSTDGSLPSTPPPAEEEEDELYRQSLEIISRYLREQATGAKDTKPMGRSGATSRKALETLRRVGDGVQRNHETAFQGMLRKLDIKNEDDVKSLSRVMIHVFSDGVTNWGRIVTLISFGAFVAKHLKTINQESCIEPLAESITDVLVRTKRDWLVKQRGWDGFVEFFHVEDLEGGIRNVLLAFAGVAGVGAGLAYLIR
Sequence of Apoptosis regulator Bcl-2 (P10415 whole entry): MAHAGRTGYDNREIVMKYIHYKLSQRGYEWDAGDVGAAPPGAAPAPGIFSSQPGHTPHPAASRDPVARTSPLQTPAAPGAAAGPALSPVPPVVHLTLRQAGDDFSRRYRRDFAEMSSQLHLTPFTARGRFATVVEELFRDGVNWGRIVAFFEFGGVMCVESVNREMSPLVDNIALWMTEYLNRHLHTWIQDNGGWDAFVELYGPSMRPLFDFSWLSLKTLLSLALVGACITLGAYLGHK

As a reminder, the Ki is a measure of affinity in units of concentration, obtained from inhibition or displacement. Low readings indicate tighter binding, high ones weaker binding. For `O=C1c2ccccc2C(=O)c2cc(O)c(O)cc21`, the inhibition constant Ki in test [1] is 312 nM; in test [2], 420 nM.
In general, IC50 refers to the point on the concentration scale where inhibition reaches its midpoint. High values mean weaker potency in that assay, low ones greater potency in that assay. On to `CC(C)c1ccc(Sc2ccc3c(c2)C(=O)c2cc(O)c(O)cc2C3=O)cc1`, for which the IC50 with HEK293 is 50300 nM; in the test with MCF7 [3], 6120 nM; with HeLa it was 5240 nM; in [6], 4370 nM; with K562 it was 3250 nM; with U-937, 4060 nM. Moreover, the half-inhibitory concentration (IC50) in the test with SMMC-7721 is 6850 nM. For the same compound, the outcome with MCF7 [4], in the test with Nucleic Acid and in the test on MCF7 [8] was inactive. Besides, the Ki worked out at 13 nM in [1] and 24 nM in test [2]. Besides, the outcome (in test [5]; with MCF7 [7]) was Active.
For the compound `O=C1c2ccc(Sc3ccccc3)cc2C(=O)c2cc(O)c(O)cc21`, the results for the Ki in test [1] and in [2] were 53 nM and 71 nM, respectively.
On the same counts, the results for `O=C1c2ccc(Br)cc2C(=O)c2cc(O)c(O)cc21` are 107 nM and 132 nM.
On the same counts, the results for `O=C1c2ccc(Sc3ccc(Br)cc3)cc2C(=O)c2cc(O)c(O)cc21` are 56 nM and 87 nM.
Regarding `O=C1c2ccccc2C(=O)c2c1cc(O)c(O)c2O`, the figures for the Ki in test [1] and in test [2] were 270 nM and 583 nM, respectively.
The like results for `O=C1c2ccccc2C(=O)c2c1ccc(O)c2O` [ATHRAQUINONES A] were, in that order, 1620 nM and 1150 nM.
On the same counts, the results for `Cc1ccc(Sc2ccc3c(c2)C(=O)c2cc(O)c(O)cc2C3=O)cc1` are 38 nM and 44 nM.
As for `O=C1c2ccccc2C(=O)c2c(O)cc(O)cc21` [XANTHOPURPURIN], the Ki turned out to be 2270 nM in [1] and 1700 nM in [2].
